In ChEMBL document CHEMBL1149833, “Lignans from Kadsura angustifolia” (J Nat Prod, 2008):

Columns and labels:
[1] = tested on: Human immunodeficiency virus 1; experiment: Antiviral activity against HIV1 in human C8166 cells assessed as prevention of virus-induced cytopathic effect; assay type: functional, organism-based; conditions: Human immunodeficiency virus 1, C8166
Method in brief: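 HIV-1 infection of C8166 cells, with protection measured as inhibition of virus-induced cytopathic effects and reported as EC50. Cytotoxicity in the same cells was determined in parallel. AZT served as positive control.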

[2] = Cytotoxicity against human C8166 cells by MTT assay; assay type: cell-based
Method in brief: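 MTT viability assay on C8166 cells, reported as CC50. It was run in parallel with the HIV-1 cytopathic-effect assay, with AZT as positive control.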

[3] = Selectivity index, Ratio of CC50 for human C8166 cells to EC50 for HIV1

| EC50 [1] [µM] | Structure (SMILES) | CC50 [2] [µM] | Ratio [3] |
| --- | --- | --- | --- |
| > 200 | COc1cc2c(c(O)c1OC)-c1c(cc(OC)c(OC)c1OC)[C@@H](OC(C)=O)[C@H](C)[C@H](C)[C@@H]2O [KADANGUSTIN A] | > 200 |  |
| 43.6 | COc1cc2c(c(OC)c1OC)-c1c(cc(OC)c(OC)c1OC)[C@@H]1O[C@H]2[C@H](C)[C@@H]1C [KADSULIGNAN N] | 382 |  |
| 168 | C/C=C(/C)C(=O)O[C@@H]1c2cc(OC)c(OC)c(OC)c2-c2c(cc3c(c2OC)OCO3)[C@@H](OC(C)=O)[C@H](C)[C@]1(C)O [KADSURARIN] | > 200 |  |
| 72.6 | C/C=C(/C)C(=O)O[C@@H]1c2cc(OC)c(OC)c(O)c2-c2c(cc(OC)c(OC)c2OC)[C@@H](OC(C)=O)[C@H](C)[C@@H]1C [KADANGUSTIN F] | 160 |  |
| 3.86 | COc1cc2c(c(O)c1OC)-c1c(cc3c(c1OC)OCO3)[C@@H](O)[C@H](C)[C@H](C)C2 [BINANKADSURIN A] | 227 |  |
| 199 | COc1cc2c(c(O)c1OC)-c1c(cc(O)c(OC)c1OC)[C@@H](O)[C@H](C)[C@H](C)C2 [DEANGELOYLSCHISANTHERIN F] | 281 |  |
| 25.7 | C/C=C(\C)C(=O)O[C@@H]1c2cc(OC)c(OC)c(O)c2-c2c(cc(OC)c(OC)c2OC)[C@@H](OC(C)=O)[C@H](C)[C@@H]1C [KADANGUSTIN G] | 72.2 |  |
| 95.2 | C/C=C(/C)C(=O)Oc1c(OC)c(OC)cc2c1-c1c(cc(O)c(OC)c1OC)[C@@H](O)[C@H](C)[C@H](C)C2 [SCHISANTHERIN F] | > 200 |  |

The next lines start with the compound.

| Structure (SMILES) | EC50 [1] [µM] | CC50 [2] [µM] | Ratio [3] |
| --- | --- | --- | --- |
| COc1c2c(cc3c1-c1c(cc4c(c1OC)OCO4)[C@@H](O)[C@@H](C)[C@@H](C)[C@@H]3O)OCO2 [SCHISANTHERIN P] | 156 | > 200 |  |
| COc1cc2c(c(OC)c1OC)-c1c(cc3c(c1OC)OCO3)[C@H]1O[C@@H]2[C@@H](C)[C@H]1C [KADSULIGNAN L] | 26.2 | 361 |  |
| COc1cc(C[C@@H](C)[C@@H](C)Cc2ccc(O)c(OC)c2)ccc1O [MESODIHYDROGUAIARETIC ACID] | 15.6 | 49.1 |  |
| COc1cc2c(c(O)c1OC)-c1c(cc(OC)c(OC)c1OC)[C@@H](OC(C)=O)[C@H](C)[C@](C)(O)[C@@H]2OC(=O)/C=C/c1ccccc1 [KADANGUSTIN C] | 38.3 | 190 |  |
| COc1c2c(cc3c1-c1c(cc4c(c1OC)OCO4)[C@@H](O)[C@H](C)[C@H](C)C3=O)OCO2 [SCHISANTHERIN Q] | 45.9 | 212 | 4.61 |
| C/C=C(/C)C(=O)O[C@@H]1c2cc3c(c(OC)c2-c2c(cc4c(c2OC)OCO4)[C@@H](O)[C@H](C)[C@@H]1C)OCO3 [SCHISANTHERIN L] | 138 | > 200 |  |
| COc1cc(C(O)C(C)C(C)Cc2cc(OC)c3c(c2)OCO3)cc(O)c1OC (centres undefined) [KADANGUSTIN I] | 21.5 | 35.1 |  |
| COc1c2c(cc3c1-c1c(cc4c(c1OC)OCO4)[C@@H](O)[C@@H](C)[C@@H](C)C3)OCO2 [GOMISIN R] | 54.6 | 221 |  |
| COc1c2c(cc3c1-c1c(cc4c(c1OC)OCO4)[C@@H]1O[C@H]3[C@H](C)[C@@H]1C)OCO2 [EPOXIDESCHISANDRIN C] | 9.35 | 220 |  |
| COc1cc2c(c(O)c1OC)-c1c(cc(OC)c(OC)c1OC)[C@@H](OC(C)=O)[C@H](C)[C@H](C)[C@@H]2OC(=O)/C=C/c1ccccc1 [KADANGUSTIN D] | 25.4 | 97.5 |  |
| COc1ccc(CC(C)C(C)C(O)c2cc(O)c(OC)c(OC)c2)cc1OC (centres undefined) [KADANGUSTIN H] | 27 | 30.7 |  |
| C=CCc1cc(OC)c2c(c1)[C@H](CO)[C@@H](c1ccc(O)c(OC)c1)O2 | 13.1 | 38.1 |  |
| COc1cc2c(c(O)c1OC)-c1c(cc(OC)c(OC)c1OC)[C@@H](OC(C)=O)[C@H](C)[C@H](C)[C@@H]2OC(=O)c1ccccc1 [KADANGUSTIN E] | 60.8 | 138 |  |
| COc1c2c(cc3c1-c1c(cc4c(c1OC)OCO4)[C@@H](OC(C)=O)[C@H](C)[C@H](C)[C@@H]3O)OCO2 [KADANGUSTIN B] | 150 | > 200 |  |
| COc1ccc([C@H]2Oc3c(OC)cc(C=O)cc3[C@@H]2C)cc1O [PERSEAL F] | 40.9 | 270 |  |
| COc1ccc(C(c2ccc(OC)c(OC)c2)C(C)C(C)CO)cc1OC (centres undefined) [KADANGUSTIN J] | 44.7 | 247 |  |
